Data reported in ChEMBL document CHEMBL1126317, “2-(aminoalkyl)-5-nitropyrazolo[3,4,5-kl]acridines, a new class of anticancer agents” (1992).

Tests used:
Format in all cases: functional
Mus musculus [1] = assay: In vivo antitumor activity of the compound(ip, 6.25 mg/kg for 5 days) against CD2F1 mice implanted intraperitoneally with P388 leukemia cells; Day 30 survivors=6/6; conditions: route intraperitoneal
Mus musculus [2] = assay: In vivo antitumor activity of the compound(ip, 6.25 mg/kg for 5 days) against CD2F1 mice implanted intraperitoneally with P388 leukemia cells.; conditions: route intraperitoneal
L1210 = assay: In vitro antitumor activity against L1210 leukemia cell line.; conditions: Mus musculus, read-out: ID50 (the source's name)
HCT-8 = assay: In vitro antitumor activity against HCT-8 colon cancer cell line.; conditions: Homo sapiens, read-out: ID50 (the source's name)
[3] = Ratio of the ID50's showing antitumor activity against HCT-8 and L1210 leukemia cell lines.
Outline: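 Ratio taken as ID50 in HCT-8 cells divided by ID50 in L1210 cells, both ID50s expressed as molar concentrations.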

Mus musculus [4] = assay: In vivo antitumor activity of the compound(ip, 3 mg/kg for 5 days) against CD2F1 mice implanted intraperitoneally with P388 leukemia cells.; conditions: route intraperitoneal
Mus musculus [5] = assay: In vivo antitumor activity of the compound(ip, 3.12 mg/kg for 5 days) against CD2F1 mice implanted intraperitoneally with P388 leukemia cells; Day 30 survivors=1/6; conditions: route intraperitoneal
Mus musculus [6] = assay: In vivo antitumor activity of the compound(ip, 3.12 mg/kg for 5 days) against CD2F1 mice implanted intraperitoneally with P388 leukemia cells.; conditions: route intraperitoneal
Mus musculus [7] = assay: In vivo antitumor activity of the compound(ip, 6.25 mg/kg for 5 days) against CD2F1 mice implanted intraperitoneally with P388 leukemia cells; Day 30 survivors=5/6; conditions: route intraperitoneal
Mus musculus [8] = assay: In vivo antitumor activity of the compound(ip, 12.5 mg/kg for 5 days) against CD2F1 mice implanted intraperitoneally with P388 leukemia cells.; conditions: route intraperitoneal
Mus musculus [9] = assay: In vivo antitumor activity of the compound(ip, 12.5 mg/kg for 5 days) against CD2F1 mice implanted intraperitoneally with P388 leukemia cells; Day 30 survivors=2/6; conditions: route intraperitoneal
Mus musculus [10] = assay: In vivo antitumor activity of the compound(ip, 3.12 mg/kg for 5 days) against CD2F1 mice implanted intraperitoneally with P388 leukemia cells; Day 30 survivors=4/6; conditions: route intraperitoneal
Mus musculus [11] = assay: In vivo antitumor activity of the compound(ip, 12.5 mg/kg for 5 days) against CD2F1 mice implanted intraperitoneally with P388 leukemia cells; Day 30 survivors=3/6; conditions: route intraperitoneal

Compound | IC50 (L1210) [nM] | IC50 (HCT-8) [nM] | Ratio [3] | other results
CS(=O)(=O)O.O=[N+]([O-])c1ccc2c3c(c4cc(O)ccc4nc13)NN2CCNCCO | 4.8 |  |  | Activity (Mus musculus [1]): 6; T/C (Mus musculus [2]): 275%
CCN(CC)CCN1Nc2c3cc(O)ccc3nc3c([N+](=O)[O-])ccc1c23.CS(=O)(=O)O | 2 | 13 | 6.5 | T/C (Mus musculus [4]): 180%
CC(=O)Oc1ccc2c(c1)-c1nn(CCN3CCCC3)c3ccc([N+](=O)[O-])c(c13)N2.CS(=O)(=O)O | 2.2 |  |  | Activity (Mus musculus [5]): 1; T/C (Mus musculus [6]): 236%
CCN(CC)CCN1Nc2c3cc(OC(=O)C(C)(C)C)ccc3nc3c([N+](=O)[O-])ccc1c23.CS(=O)(=O)O | 1 | 9.7 | 0.97 | Activity (Mus musculus [7]): 5; T/C (Mus musculus [2]): 283%
CCN(CC)CCN1Nc2c3cc(O[Si](C)(C)C(C)(C)C)ccc3nc3c([N+](=O)[O-])ccc1c23.CS(=O)(=O)O | 1.7 |  |  | T/C (Mus musculus [8]): 228%; Activity (Mus musculus [9]): 2
CCN(CC)CCN1Nc2c3cc(OC(C)=O)ccc3nc3c([N+](=O)[O-])ccc1c23.CS(=O)(=O)O | 3.8 | 5.3 | 1.4 | T/C (Mus musculus [6]): 283%; Activity (Mus musculus [10]): 4
CCN(CC)CCN1Nc2c3c(Cl)c(OC)ccc3nc3c([N+](=O)[O-])ccc1c23.CS(=O)(=O)O | 61 |  |  | T/C (Mus musculus [8]): 230%; Activity (Mus musculus [11]): 3
